What was measured:
[1] = biological target: T1, Vascular endothelial growth factor receptor 2 (Homo sapiens, UniProt P35968); experiment: Inhibition of KDR using Tyr 01 peptide as substrate at 10 uM after 60 mins by Z'-LYTE assay
[2] = biological target: Receptor-type tyrosine-protein kinase FLT3 (Homo sapiens) (UniProt P36888); experiment: Inhibition of Flt3 using Tyr 02 peptide as substrate at 10 uM after 60 mins by Z'-LYTE assay
[3] = biological target: T1, Vascular endothelial growth factor receptor 2; experiment: Inhibition of KDR using Tyr 01 peptide as substrate at 1 uM after 60 mins by Z'-LYTE assay
[4] = biological target: Platelet-derived growth factor receptor beta (Homo sapiens) (UniProt P09619); experiment: Inhibition of PDGFRbeta using Tyr 04 peptide as substrate at 10 uM after 60 mins by Z'-LYTE assay
[5] = biological target: Vascular endothelial growth factor receptor 3 (Homo sapiens) (UniProt P35916); experiment: Inhibition of VEGFR3 using Tyr 04 peptide as substrate at 10 uM after 60 mins by Z'-LYTE assay
Vascular endothelial growth factor receptor 3 (Homo sapiens), sequence (P35916 whole entry): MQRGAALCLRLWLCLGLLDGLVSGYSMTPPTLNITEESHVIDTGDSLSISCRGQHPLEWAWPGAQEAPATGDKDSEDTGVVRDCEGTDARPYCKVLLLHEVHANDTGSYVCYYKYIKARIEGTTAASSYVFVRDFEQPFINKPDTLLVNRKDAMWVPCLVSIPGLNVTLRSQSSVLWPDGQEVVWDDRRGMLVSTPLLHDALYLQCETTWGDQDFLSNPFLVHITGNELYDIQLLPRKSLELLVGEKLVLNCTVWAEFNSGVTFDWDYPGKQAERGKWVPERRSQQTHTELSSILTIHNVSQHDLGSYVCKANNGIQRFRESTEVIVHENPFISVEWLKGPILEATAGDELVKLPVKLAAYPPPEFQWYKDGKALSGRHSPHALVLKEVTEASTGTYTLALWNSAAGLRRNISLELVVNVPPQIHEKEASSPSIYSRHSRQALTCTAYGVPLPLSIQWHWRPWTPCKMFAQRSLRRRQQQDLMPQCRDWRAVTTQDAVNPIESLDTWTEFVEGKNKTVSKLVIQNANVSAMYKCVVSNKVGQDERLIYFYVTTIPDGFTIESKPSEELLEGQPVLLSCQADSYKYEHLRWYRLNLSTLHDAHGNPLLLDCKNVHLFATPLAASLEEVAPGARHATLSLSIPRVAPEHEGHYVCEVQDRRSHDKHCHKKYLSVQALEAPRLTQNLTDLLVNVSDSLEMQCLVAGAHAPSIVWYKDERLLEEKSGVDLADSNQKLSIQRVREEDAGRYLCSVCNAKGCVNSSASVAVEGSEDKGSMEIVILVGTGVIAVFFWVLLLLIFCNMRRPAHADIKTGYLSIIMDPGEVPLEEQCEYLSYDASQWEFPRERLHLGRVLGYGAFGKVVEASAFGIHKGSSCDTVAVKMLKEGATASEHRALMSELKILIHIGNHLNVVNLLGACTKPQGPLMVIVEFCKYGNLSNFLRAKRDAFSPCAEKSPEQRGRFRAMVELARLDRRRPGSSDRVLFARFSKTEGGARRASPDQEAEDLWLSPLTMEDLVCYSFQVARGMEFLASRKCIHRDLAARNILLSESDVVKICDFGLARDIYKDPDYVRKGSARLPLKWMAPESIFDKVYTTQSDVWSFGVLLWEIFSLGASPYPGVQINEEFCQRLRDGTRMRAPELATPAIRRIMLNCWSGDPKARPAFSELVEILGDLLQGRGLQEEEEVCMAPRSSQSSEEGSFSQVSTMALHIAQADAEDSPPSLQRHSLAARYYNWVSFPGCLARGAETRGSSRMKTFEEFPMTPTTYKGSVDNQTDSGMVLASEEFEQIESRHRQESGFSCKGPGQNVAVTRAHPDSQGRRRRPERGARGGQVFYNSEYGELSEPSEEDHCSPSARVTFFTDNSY

[6] = biological target: T2, Mast/stem cell growth factor receptor Kit (Homo sapiens, UniProt P10721); experiment: Inhibition of c-Kit using Tyr 06 peptide as substrate at 1 uM after 60 mins by Z'-LYTE assay
[7] = biological target: T2, Mast/stem cell growth factor receptor Kit; experiment: Inhibition of c-Kit using Tyr 06 peptide as substrate at 10 uM after 60 mins by Z'-LYTE assay
[8] = biological target: Platelet-derived growth factor receptor alpha (Homo sapiens) (UniProt P16234); experiment: Inhibition of PDGFRalpha using Tyr 04 peptide as substrate at 1 uM after 60 mins by Z'-LYTE assay
[9] = biological target: Platelet-derived growth factor receptor beta (Homo sapiens) (UniProt P09619); experiment: Inhibition of PDGFRbeta using Tyr 04 peptide as substrate at 1 uM after 60 mins by Z'-LYTE assay
[10] = biological target: Vascular endothelial growth factor receptor 3 (Homo sapiens) (UniProt P35916); experiment: Inhibition of VEGFR3 using Tyr 04 peptide as substrate at 1 uM after 60 mins by Z'-LYTE assay
[11] = biological target: Platelet-derived growth factor receptor alpha (Homo sapiens) (UniProt P16234); experiment: Inhibition of PDGFRalpha using Tyr 04 peptide as substrate at 10 uM after 60 mins by Z'-LYTE assay
[12] = biological target: Vascular endothelial growth factor receptor 1 (Homo sapiens) (UniProt P17948); experiment: Inhibition of VEGFR1 using Tyr 04 peptide as substrate at 1 uM after 60 mins by Z'-LYTE assay
Vascular endothelial growth factor receptor 1 (Homo sapiens), sequence (P17948 whole entry): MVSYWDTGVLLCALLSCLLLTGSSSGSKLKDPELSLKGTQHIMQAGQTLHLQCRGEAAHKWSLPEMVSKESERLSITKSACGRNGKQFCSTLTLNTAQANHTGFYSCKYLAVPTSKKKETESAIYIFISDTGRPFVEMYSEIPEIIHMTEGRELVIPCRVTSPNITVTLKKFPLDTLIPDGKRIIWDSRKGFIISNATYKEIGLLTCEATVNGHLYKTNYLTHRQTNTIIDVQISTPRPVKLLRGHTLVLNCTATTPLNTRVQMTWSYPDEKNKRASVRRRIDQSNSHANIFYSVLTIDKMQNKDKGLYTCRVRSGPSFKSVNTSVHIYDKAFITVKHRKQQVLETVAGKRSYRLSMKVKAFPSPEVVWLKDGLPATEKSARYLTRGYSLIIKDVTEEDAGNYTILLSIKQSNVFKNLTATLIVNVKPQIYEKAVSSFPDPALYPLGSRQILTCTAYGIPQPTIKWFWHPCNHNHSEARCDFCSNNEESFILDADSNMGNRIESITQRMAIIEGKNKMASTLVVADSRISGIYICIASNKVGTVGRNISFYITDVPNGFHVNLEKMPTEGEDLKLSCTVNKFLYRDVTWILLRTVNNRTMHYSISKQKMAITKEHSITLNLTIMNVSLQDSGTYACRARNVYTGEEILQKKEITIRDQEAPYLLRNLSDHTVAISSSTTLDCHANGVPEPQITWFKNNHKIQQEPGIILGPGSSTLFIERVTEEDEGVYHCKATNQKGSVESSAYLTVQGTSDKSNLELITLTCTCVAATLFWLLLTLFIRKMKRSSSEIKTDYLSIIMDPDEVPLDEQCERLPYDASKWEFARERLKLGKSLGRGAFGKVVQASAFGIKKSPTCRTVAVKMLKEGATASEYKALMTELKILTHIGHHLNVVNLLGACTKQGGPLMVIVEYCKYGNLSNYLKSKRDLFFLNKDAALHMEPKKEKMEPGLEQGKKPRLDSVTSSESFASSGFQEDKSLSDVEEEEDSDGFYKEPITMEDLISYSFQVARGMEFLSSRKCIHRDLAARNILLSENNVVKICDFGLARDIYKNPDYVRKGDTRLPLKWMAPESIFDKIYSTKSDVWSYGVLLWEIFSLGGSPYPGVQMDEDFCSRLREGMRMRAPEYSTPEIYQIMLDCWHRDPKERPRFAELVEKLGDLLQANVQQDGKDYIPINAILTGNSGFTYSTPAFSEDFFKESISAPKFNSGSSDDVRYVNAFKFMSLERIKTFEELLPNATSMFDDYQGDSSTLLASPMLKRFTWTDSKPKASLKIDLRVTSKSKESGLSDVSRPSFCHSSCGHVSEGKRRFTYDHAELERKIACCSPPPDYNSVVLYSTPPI

[13] = biological target: Vascular endothelial growth factor receptor 1 (Homo sapiens) (UniProt P17948); experiment: Inhibition of VEGFR1 using Tyr 04 peptide as substrate at 10 uM after 60 mins by Z'-LYTE assay
[14] = biological target: Angiopoietin-1 receptor (Homo sapiens) (UniProt Q02763); experiment: Inhibition of Tie-2 using Tyr 05 peptide as substrate at 1 uM after 60 mins by Z'-LYTE assay
Angiopoietin-1 receptor (Homo sapiens), sequence (Q02763 whole entry): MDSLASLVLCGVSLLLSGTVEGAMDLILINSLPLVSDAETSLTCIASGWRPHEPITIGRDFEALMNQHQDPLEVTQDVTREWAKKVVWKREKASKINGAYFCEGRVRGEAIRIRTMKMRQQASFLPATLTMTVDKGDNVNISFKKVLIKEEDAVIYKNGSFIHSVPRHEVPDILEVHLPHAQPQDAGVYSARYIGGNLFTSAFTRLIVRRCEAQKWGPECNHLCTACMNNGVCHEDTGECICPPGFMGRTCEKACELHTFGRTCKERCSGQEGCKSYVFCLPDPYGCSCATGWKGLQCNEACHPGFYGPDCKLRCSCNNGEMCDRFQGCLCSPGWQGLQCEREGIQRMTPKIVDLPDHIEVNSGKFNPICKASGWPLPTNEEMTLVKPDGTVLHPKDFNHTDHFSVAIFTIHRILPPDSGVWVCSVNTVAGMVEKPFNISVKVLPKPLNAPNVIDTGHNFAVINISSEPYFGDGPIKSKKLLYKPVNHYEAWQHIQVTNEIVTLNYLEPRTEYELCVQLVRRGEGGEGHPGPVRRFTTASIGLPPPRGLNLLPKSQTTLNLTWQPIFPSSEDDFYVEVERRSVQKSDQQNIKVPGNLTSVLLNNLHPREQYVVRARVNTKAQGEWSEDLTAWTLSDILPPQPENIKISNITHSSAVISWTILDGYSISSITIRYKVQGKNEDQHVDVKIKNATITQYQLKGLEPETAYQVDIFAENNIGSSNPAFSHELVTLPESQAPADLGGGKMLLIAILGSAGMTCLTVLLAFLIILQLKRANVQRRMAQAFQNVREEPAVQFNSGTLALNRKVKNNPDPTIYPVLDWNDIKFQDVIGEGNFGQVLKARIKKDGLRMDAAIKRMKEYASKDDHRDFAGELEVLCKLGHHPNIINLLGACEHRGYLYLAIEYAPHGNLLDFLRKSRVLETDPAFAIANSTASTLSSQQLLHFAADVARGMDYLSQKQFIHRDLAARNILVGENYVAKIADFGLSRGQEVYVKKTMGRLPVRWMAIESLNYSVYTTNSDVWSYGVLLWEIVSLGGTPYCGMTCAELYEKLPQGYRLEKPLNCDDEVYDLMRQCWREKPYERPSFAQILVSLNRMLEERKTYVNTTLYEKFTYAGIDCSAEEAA

[15] = biological target: Receptor-type tyrosine-protein kinase FLT3 (Homo sapiens) (UniProt P36888); experiment: Inhibition of Flt3 using Tyr 02 peptide as substrate at 1 uM after 60 mins by Z'-LYTE assay
[16] = biological target: Angiopoietin-1 receptor (Homo sapiens) (UniProt Q02763); experiment: Inhibition of Tie-2 using Tyr 05 peptide as substrate at 10 uM after 60 mins by Z'-LYTE assay
ABCG2 = biological target: T3, ABCG2 (Homo sapiens, UniProt Q9UNQ0); experiment: Inhibition of ATP-dependent ABCG2 pump assessed as ratio of compound IC50 for HEK/ABCG2-482-R2 cells to IC50 for HEK293/pcDNA3.1 cells after 72 hrs by MTT assay; details: HEK/ABCG2-482-R2 cells versus HEK293/pcDNA3.1 cells, read-out: Ratio IC50
T3 sequence (Q9UNQ0 whole entry): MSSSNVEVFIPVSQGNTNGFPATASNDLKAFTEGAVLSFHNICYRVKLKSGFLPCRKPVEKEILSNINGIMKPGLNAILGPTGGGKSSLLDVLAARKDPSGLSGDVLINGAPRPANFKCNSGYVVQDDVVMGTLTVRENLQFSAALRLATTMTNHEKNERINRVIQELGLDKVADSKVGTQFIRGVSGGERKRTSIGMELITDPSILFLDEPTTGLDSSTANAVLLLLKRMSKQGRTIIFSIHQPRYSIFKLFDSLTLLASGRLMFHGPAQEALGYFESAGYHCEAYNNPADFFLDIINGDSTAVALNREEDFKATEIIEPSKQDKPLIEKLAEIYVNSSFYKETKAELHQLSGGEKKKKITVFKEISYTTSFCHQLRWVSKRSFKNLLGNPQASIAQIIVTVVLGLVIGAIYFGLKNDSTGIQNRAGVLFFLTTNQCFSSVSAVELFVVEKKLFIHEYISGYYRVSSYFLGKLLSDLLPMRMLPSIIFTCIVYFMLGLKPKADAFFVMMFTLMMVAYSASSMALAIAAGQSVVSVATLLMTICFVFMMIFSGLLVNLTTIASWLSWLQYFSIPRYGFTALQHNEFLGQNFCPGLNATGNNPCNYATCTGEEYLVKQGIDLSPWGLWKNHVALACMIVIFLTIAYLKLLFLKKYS
Summary of the method: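 Fold-resistance was calculated as mitoxantrone IC50 in HEK/ABCG2-482-R2 (wild-type ABCG2-transfected) cells divided by mitoxantrone IC50 in HEK293/pcDNA3 parental cells, with or without analogue at 10 μM. FTC at 2.5 μM served as the reference. Cell survival was measured by MTT. Results are means ± SD of at least three independent experiments, each run in triplicate.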

Receptor-type tyrosine-protein kinase FLT3 (Homo sapiens), sequence (P36888 whole entry): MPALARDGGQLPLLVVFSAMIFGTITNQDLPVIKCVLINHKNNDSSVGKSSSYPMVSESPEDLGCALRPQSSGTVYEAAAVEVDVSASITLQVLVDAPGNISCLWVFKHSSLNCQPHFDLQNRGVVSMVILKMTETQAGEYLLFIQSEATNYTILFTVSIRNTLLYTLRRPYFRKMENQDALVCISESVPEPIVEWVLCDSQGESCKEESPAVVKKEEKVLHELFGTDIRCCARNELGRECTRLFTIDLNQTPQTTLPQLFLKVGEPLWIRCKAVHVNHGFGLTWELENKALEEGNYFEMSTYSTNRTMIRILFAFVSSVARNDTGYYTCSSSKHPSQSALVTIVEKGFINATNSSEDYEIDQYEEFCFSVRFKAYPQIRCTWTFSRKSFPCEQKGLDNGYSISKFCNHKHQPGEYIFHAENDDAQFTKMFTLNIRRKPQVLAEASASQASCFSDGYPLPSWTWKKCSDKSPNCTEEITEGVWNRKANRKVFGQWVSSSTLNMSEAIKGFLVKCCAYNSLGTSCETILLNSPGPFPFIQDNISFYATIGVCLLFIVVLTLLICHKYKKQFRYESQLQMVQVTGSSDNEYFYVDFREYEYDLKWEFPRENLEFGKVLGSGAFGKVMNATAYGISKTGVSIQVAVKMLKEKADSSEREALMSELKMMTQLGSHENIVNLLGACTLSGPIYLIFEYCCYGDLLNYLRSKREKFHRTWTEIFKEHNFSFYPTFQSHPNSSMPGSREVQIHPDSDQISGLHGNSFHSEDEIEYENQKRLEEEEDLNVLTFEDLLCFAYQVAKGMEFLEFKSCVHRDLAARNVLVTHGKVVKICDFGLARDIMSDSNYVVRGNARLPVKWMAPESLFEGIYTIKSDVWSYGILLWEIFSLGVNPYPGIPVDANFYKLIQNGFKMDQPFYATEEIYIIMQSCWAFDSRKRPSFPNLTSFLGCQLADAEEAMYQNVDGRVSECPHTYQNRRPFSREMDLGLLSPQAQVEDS

| Compound | inhibition [1] [%] | inhibition [2] [%] | inhibition [3] [%] | inhibition [4] [%] | inhibition [5] [%] | inhibition [6] [%] | inhibition [7] [%] | inhibition [8] [%] | inhibition [9] [%] | inhibition [10] [%] | inhibition [11] [%] | inhibition [12] [%] | inhibition [13] [%] | inhibition [14] [%] | inhibition [15] [%] | inhibition [16] [%] | selectivity ratio at 72 h (ABCG2) |
| --- | --- | --- | --- | --- | --- | --- | --- | --- | --- | --- | --- | --- | --- | --- | --- | --- | --- |
| Nc1cnccc1CNc1ccsc1C(=O)Nc1ccc(OC(F)(F)F)cc1 | 88 | 41 | 50 | 47 | 41 | 57 | 91 | – | – | – | – | – | – | – | – | – | – |
| O=C(Nc1ccc(OC(F)(F)F)cc1)c1sccc1NCc1cccc(N=C=S)c1 | < 40 | < 40 | < 40 | < 40 | < 40 | < 40 | < 40 | < 40 | < 40 | < 40 | < 40 | < 40 | < 40 | < 40 | < 40 | < 40 | – |
| O=C(CBr)Nc1cccc(CN2C(=O)CN(c3ccc(OC(F)(F)F)cc3)C(=O)c3sccc32)c1 | < 40 | – | < 40 | – | – | < 40 | 41 | – | – | – | – | – | – | – | – | – | – |
| CC(=O)Nc1ccccc1CNc1ccsc1C(=O)Nc1ccc(OC(F)(F)F)cc1 | < 40 | < 40 | < 40 | < 40 | < 40 | < 40 | < 40 | < 40 | < 40 | < 40 | < 40 | < 40 | < 40 | < 40 | < 40 | < 40 | – |
| O=C(Nc1ccc(OC(F)(F)F)cc1)c1sccc1NCc1ccc([N+](=O)[O-])cc1 | < 40 | < 40 | < 40 | < 40 | < 40 | < 40 | < 40 | < 40 | < 40 | < 40 | < 40 | < 40 | < 40 | < 40 | < 40 | < 40 | – |
| O=C(Nc1ccc(OC(F)(F)F)cc1)c1sccc1NCc1ccc(O)cc1 | 54 | – | < 40 | 44 | – | < 40 | 68 | – | – | – | – | – | – | – | – | – | – |
| Nc1cccc(CNc2ccsc2C(=O)Nc2ccc(OC(F)(F)F)cc2)c1 | < 40 | < 40 | < 40 | < 40 | < 40 | < 40 | < 40 | < 40 | < 40 | < 40 | < 40 | < 40 | < 40 | < 40 | < 40 | < 40 | – |
| Nc1ccccc1CNc1ccsc1C(=O)Nc1ccc(OC(F)(F)F)cc1 | < 40 | < 40 | < 40 | < 40 | < 40 | < 40 | < 40 | < 40 | < 40 | < 40 | < 40 | < 40 | < 40 | < 40 | < 40 | < 40 | – |
| Nc1ccc(CNc2ccsc2C(=O)Nc2ccc(OC(F)(F)F)cc2)cc1 | < 40 | < 40 | < 40 | < 40 | < 40 | < 40 | < 40 | < 40 | < 40 | < 40 | < 40 | < 40 | < 40 | < 40 | < 40 | < 40 | – |
| CC(=O)Nc1ccc(CNc2ccsc2C(=O)Nc2ccc(OC(F)(F)F)cc2)cc1 | < 40 | < 40 | < 40 | < 40 | < 40 | < 40 | < 40 | < 40 | < 40 | < 40 | < 40 | < 40 | < 40 | < 40 | < 40 | < 40 | – |
| O=C(Nc1ccc(OC(F)(F)F)cc1)c1sccc1NCc1ccccc1[N+](=O)[O-] | < 40 | < 40 | < 40 | < 40 | < 40 | < 40 | < 40 | < 40 | < 40 | < 40 | < 40 | < 40 | < 40 | < 40 | < 40 | < 40 | – |
| O=C(Nc1ccc(OC(F)(F)F)cc1)c1sccc1NCc1ccccc1N=C=S | < 40 | < 40 | < 40 | < 40 | < 40 | < 40 | < 40 | < 40 | < 40 | < 40 | < 40 | < 40 | < 40 | < 40 | < 40 | < 40 | – |
| CC(=O)Nc1cc(CNc2ccsc2C(=O)Nc2ccc(OC(F)(F)F)cc2)ccn1 | 101 | – | 101 | – | – | 81 | 102 | – | – | – | – | – | – | – | – | – | – |
| O=C1c2c(O)ccc(O)c2C(=O)c2c(NCCNCCO)ccc(NCCNCCO)c21 [MITOXANTRONE] | – | – | – | – | – | – | – | – | – | – | – | – | – | – | – | – | 15.3 |
| CC(=O)Nc1cccc(CNc2ccsc2C(=O)Nc2ccc(OC(F)(F)F)cc2)c1 | < 40 | – | < 40 | – | – | < 40 | 58 | – | – | – | – | – | – | – | – | – | – |
| O=C(Nc1ccc(OC(F)(F)F)cc1)c1sccc1NCc1cccc([N+](=O)[O-])c1 | < 40 | < 40 | < 40 | < 40 | < 40 | < 40 | < 40 | < 40 | < 40 | < 40 | < 40 | < 40 | < 40 | < 40 | < 40 | < 40 | – |
| O=C(Nc1ccc(OC(F)(F)F)cc1)c1sccc1NCc1ccncc1[N+](=O)[O-] | < 40 | – | < 40 | – | – | < 40 | 80 | – | – | – | – | – | – | – | – | – | – |
| O=C(Nc1ccc(OC(F)(F)F)cc1)c1sccc1NCc1ccc(N=C=S)cc1 | < 40 | < 40 | < 40 | < 40 | < 40 | < 40 | < 40 | < 40 | < 40 | < 40 | < 40 | < 40 | < 40 | < 40 | < 40 | < 40 | – |

From ChEMBL document CHEMBL1914443, “Inhibition of c-Kit, VEGFR-2 (KDR), and ABCG2 by analogues of OSI-930” (Bioorg Med Chem Lett, 2011)
